Assay results taken from ChEMBL document CHEMBL4024795, “G-Quadruplex Identification in the Genome of Protozoan Parasites Points to Naphthalene Diimide Ligands as New Antiparasitic Agents” (J Med Chem, 2018).
Active and inactive are the calls of the source. No cut-off for these calls is given here.

Assays:
[1] = system: Trypanosoma brucei brucei; assay: Antitrypanosomal activity against bloodstream form of Trypanosoma brucei brucei after 72 hrs by alamar blue assay; format: functional
Summary of the method: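 Bloodstream-form T. b. brucei single marker S427 (S16) in HMI-9 + 10% hiFBS, seeded at 1 × 10^4 per mL. Increasing compound concentrations for 72 h at 37 °C, 5% CO2. Proliferation by alamarBlue fluorescence (ex 550/em 590 nm).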

Leishmania major = assay: Antileishmanial activity against Leishmania major MHOM/IL/80/Friedlin promastigotes after 72 hrs by MTT assay; format: functional
Summary of the method: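 L. major Friedlin promastigotes at 1 × 10^6 per mL, 72 h at 28 °C in modified RPMI-1640 + 10% hiFBS with increasing drug concentrations; proliferation by MTT, absorbance 540 nm.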

MRC5 = assay: Cytotoxicity against human MRC5 cells assessed as cell growth inhibition after 72 hrs by MTT assay; format: cell-based; settings: MRC5, 72 h
Summary of the method: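 MRC5 cells in low-glucose DMEM + 10% hiFBS, seeded by trypsinization at 5000 cells/well with increasing compound concentrations. MTT read-out after 72 h at 37 °C. IC50 = 50% growth reduction versus untreated cells.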

Plasmodium falciparum = assay: Antimalarial activity against erythrocyte stage of Plasmodium falciparum 3D7 preincubated for 48 hrs followed by [3H]-hypoxanthine addition measured after 18 hrs by liquid scintillation counting; format: functional
Summary of the method: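 P. falciparum 3D7-infected erythrocytes (1.5% hematocrit, 0.6% parasitemia) in RPMI 1640 + 10% AB human serum, DMSO ≤0.25% final. After 48 h at 37 °C, 0.6 μCi [3H]-hypoxanthine added for 18 h. Cells harvested onto glass-fibre filters and counted by scintillation, with uninfected-erythrocyte background subtracted. IC50 = 50% growth inhibition.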

[2] = Selectivity index, ratio of IC50 for human MRC5 cells to IC50 for Leishmania major MHOM/IL/80/Friedlin promastigotes; format: toxicity; settings: read-out: Ratio IC50
Summary of the method: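 SI is IC50(MRC-5)/IC50(parasite). L. major Friedlin promastigotes (1 × 10^6/mL) were exposed to increasing compound in modified RPMI-1640 + 10% hiFBS for 72 h at 28 °C, with MTT read at 540 nm. MRC5 cells (5000/well, low-glucose DMEM + 10% hiFBS) got increasing compound for 72 h at 37 °C, with MTT read-out. IC50 is versus untreated cells.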

[3] = Selectivity index, ratio of IC50 for human MRC5 cells to IC50 for bloodstream form of Trypanosoma brucei brucei; format: toxicity; settings: read-out: Ratio IC50
Summary of the method: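 Ratio of IC50 in MRC-5 to IC50 in parasite. Bloodstream-form T. b. brucei single-marker S427 (1 × 10^4/mL, HMI-9 + 10% hiFBS) was exposed to increasing compound for 72 h at 37 °C, 5% CO2, with alamarBlue fluorescence (ex 550/em 590).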

[4] = Selectivity index, ratio of IC50 for human MRC5 cells to IC50 for erythrocyte stage of Plasmodium falciparum 3D7; format: toxicity; settings: read-out: Ratio IC50
Danio rerio [5] = species on record: Danio rerio; assay: Acute toxicity in AB zebrafish embryo assessed as no observed effect concentration with mortality score of >20% at 100 uM after 96 hrs post-fertlization; settings: in vivo
Summary of the method: (§1)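 AB-strain embryos, with abnormal ones discarded, were placed 20 per condition at 3 hpf into compound dilutions in 0.1% DMSO/E3 (0.01, 0.1, 1, 10, 100 μM) and kept at 28.5 °C to 96 hpf. Mortality was scored and LC50 fitted by sigmoidal curve. NOEC/LOEC took >20% mortality as the effect. Controls were 0.1% DMSO (triplicate) and DEAB.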

Danio rerio [6] = species on record: Danio rerio; assay: (§2) Acute toxicity in AB zebrafish embryo assessed as mortality after 96 hrs post-fertlization; settings: in vivo, 96 h; summary of the method: as §1
Trypanosoma brucei [7] = assay: Binding affinity to Trypanosoma brucei FT-labeled EBR1 G-quadruplex DNA at 3 uM by circular dichroism spectroscopic analysis
Summary of the method: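 EBR1-FT quadruplex at 3 μM in 10 mM lithium cacodylate pH 7.2 with 100 mM KCl, titrated with ligand (ratio 1:0 to 1:10). Spectra recorded at 25 °C in a 1 cm cell, average of three scans at 100 nm/min, 2 nm bandwidth.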

[8] = Drug localization in Trypanosoma brucei nucleus at 5 uM after 30 mins by confocal microscopic analysis; format: ADME; settings: 0.5 h
Summary of the method: (§3)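 T. brucei exposed to 5 μM compound in medium at 37 °C for 30 or 150 min. Fixed in 4% paraformaldehyde for 30 min, washed twice in cold PBS, then imaged by confocal microscopy using the compounds' intrinsic fluorescence.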

[9] = Drug localization in Trypanosoma brucei kinetoplast at 5 uM after 30 mins by confocal microscopic analysis; format: ADME; settings: 0.5 h; summary of the method: as §3
Trypanosoma brucei [10] = assay: Drug localization in Trypanosoma brucei nucleus at 5 uM after 150 mins by confocal microscopic analysis; format: ADME; settings: 2.5 h; summary of the method: as §3
[11] = Drug localization in Trypanosoma brucei kinetoplast at 5 uM after 150 mins by confocal microscopic analysis; format: ADME; settings: 2.5 h; summary of the method: as §3
Danio rerio [12] = species on record: Danio rerio; assay: Acute toxicity in AB zebrafish embryo assessed as lowest observed effect concentration with mortality score of >20% at 100 uM after 96 hrs post-fertlization; settings: in vivo; summary of the method: as §1
[13] = system: human telomeric hTel G-quadruplex DNA (Homo sapiens); assay: Binding affinity to FT-labeled human telomeric hTel G-quadruplex DNA assessed as change in melting temperature at 2 uM at pH 7.2 by FRET melting assay
[14] = as §2; parameters: species or system Danio rerio; settings: AB, in vivo; summary of the method: as §1

C[C@H]1O[C@@H](n2cc(CNc3cc4c5c(ccc6c5c3C(=O)N(CCCN(C)C)C6=O)C(=O)N(CCCN(C)C)C4=O)nn2)[C@H](O)[C@@H](O)[C@@H]1O
IC50 [1]: 0.017 µM
IC50 (Leishmania major): 0.184 µM
IC50 (MRC5): 0.91 µM
IC50 (Plasmodium falciparum): 0.225 µM
selectivity ratio [2]: 4.9
selectivity ratio [3]: 53.5
selectivity ratio [4]: 4
NOAEL (Danio rerio [5]): 100 µM
LC50 (Danio rerio [6]): 170 µM

CCCNc1cc2c3c(ccc4c3c1C(=O)N(CCCN(C)C)C4=O)C(=O)N(CCCN(C)C)C2=O
Activity (Trypanosoma brucei [7]): Active
IC50 (Leishmania major): 0.034 µM
IC50 (MRC5): 0.36 µM
IC50 (Plasmodium falciparum): 0.091 µM
selectivity ratio [4]: 4
Drug uptake [8]: Active
Drug uptake [9]: Active
Drug uptake (Trypanosoma brucei [10]): Active
Drug uptake [11]: Active
NOAEL (Danio rerio [5]): 100 µM
MTC (Danio rerio [12]): 1000 µM
LC50 (Danio rerio [6]): 410 µM
ΔTm [13]: 19 °C

CN(C)CCCN1C(=O)c2ccc3c4c(c(NCc5cn(CCO[C@@H]6O[C@H](CO)[C@@H](O)[C@H](O)[C@H]6O)nn5)cc(c24)C1=O)C(=O)N(CCCN(C)C)C3=O
Activity (Trypanosoma brucei [7]): Active
IC50 (Leishmania major): 0.537 µM
IC50 (MRC5): 0.71 µM
IC50 (Plasmodium falciparum): 0.275 µM
selectivity ratio [4]: 2.6
Drug uptake [8]: Active
Drug uptake [9]: Active
Drug uptake (Trypanosoma brucei [10]): Active
Drug uptake [11]: Active
NOAEL (Danio rerio [5]): 100 µM
LC50 at 96 h [14]: > 1000 µM
ΔTm [13]: 10 °C

CN(C)CCCN1C(=O)c2ccc3c4c(c(NCc5cn(CCO[C@H]6O[C@H](CO)[C@@H](O)[C@H](O)[C@@H]6O)nn5)cc(c24)C1=O)C(=O)N(CCCN(C)C)C3=O
IC50 [1]: 0.021 µM
IC50 (Leishmania major): 0.306 µM
IC50 (MRC5): 0.81 µM
IC50 (Plasmodium falciparum): 0.18 µM
selectivity ratio [2]: 2.6
selectivity ratio [3]: 38.6
selectivity ratio [4]: 4.5
NOAEL (Danio rerio [5]): 100 µM
LC50 at 96 h [14]: > 1000 µM

CCCCCCCCCCCCCCCCOP(=O)([O-])OCC[N+](C)(C)C [MILTEFOSINE]
IC50 (Leishmania major): 6.07 µM

CN(C)CCCN1C(=O)c2ccc3c4c(c(NCc5cn([C@@H]6O[C@H](CO)[C@@H](O)[C@H](O)[C@H]6O)nn5)cc(c24)C1=O)C(=O)N(CCCN(C)C)C3=O
IC50 [1]: 0.024 µM
IC50 (Leishmania major): 0.244 µM
IC50 (MRC5): 1.15 µM
IC50 (Plasmodium falciparum): 1.35 µM
selectivity ratio [4]: 0.9
NOAEL (Danio rerio [5]): 100 µM
LC50 at 96 h [14]: > 1000 µM

C[n+]1ccc(-c2c3nc(c(-c4cc[n+](C)cc4)c4ccc([nH]4)c(-c4cc[n+](C)cc4)c4nc(c(-c5cc[n+](C)cc5)c5ccc2[nH]5)C=C4)C=C3)cc1
IC50 [1]: > 10 µM
IC50 (Leishmania major): 20.8 µM
IC50 (MRC5): > 25 µM
IC50 (Plasmodium falciparum): > 25 µM
selectivity ratio [2]: > 1.7

CC(=O)N[C@@H]1[C@@H](O)[C@H](O)[C@@H](CO)O[C@H]1n1cc(CNc2cc3c4c(ccc5c4c2C(=O)N(CCCN(C)C)C5=O)C(=O)N(CCCN(C)C)C3=O)nn1
IC50 [1]: 0.089 µM
IC50 (Leishmania major): 1.04 µM
IC50 (MRC5): 0.51 µM
IC50 (Plasmodium falciparum): 0.36 µM
selectivity ratio [2]: 0.5
selectivity ratio [3]: 5.7
selectivity ratio [4]: 1.4
NOAEL (Danio rerio [5]): 100 µM
LC50 at 96 h [14]: > 1000 µM

CN(C)c1ccc(Nc2c3ccc(NC(=O)CCN4CCCC4)cc3nc3cc(NC(=O)CCN4CCCC4)ccc23)cc1
IC50 [1]: 5.51 µM
IC50 (Leishmania major): 12.7 µM
IC50 (MRC5): 8.33 µM
IC50 (Plasmodium falciparum): 9.7 µM
selectivity ratio [2]: 0.7
selectivity ratio [3]: 1.5
selectivity ratio [4]: 0.9

NCCOc1cc(C(=O)Nc2cc(OCCN)c3ccccc3n2)nc(C(=O)Nc2cc(OCCN)c3ccccc3n2)c1 [PYRIDOSTATIN]
IC50 [1]: 7.82 µM
IC50 (Leishmania major): 5 µM
IC50 (MRC5): 5.38 µM
IC50 (Plasmodium falciparum): 2.65 µM
selectivity ratio [2]: 1.1
selectivity ratio [3]: 0.7
selectivity ratio [4]: 2
